Test results reported in ChEMBL document CHEMBL4020818, “Novel Sigma Receptor Ligand-Nitric Oxide Photodonors: Molecular Hybrids for Double-Targeted Antiproliferative Effect” (J Med Chem, 2017).
Active and inactive are the calls of the source.

Key:
[1] = Selectivity ratio of Ki for sigma 1 receptor in guinea pig brain membranes to Ki for sigma 2 receptor (unknown origin); assay type: cell membranes
[2] = Stability of the compound in water/methanol (1:1) mixture assessed as nitric oxide release under light irradiation by amperometric detection method; assay type: physicochemical; details: buffer
[3] = Solubility of the compound in water/methanol (1:1) mixture; assay type: physicochemical; details: buffer
[4] = biological target: Sigma non-opioid intracellular receptor 1 (Cavia porcellus, UniProt Q60492); assay: Displacement of [3H]-(+)-pentazocine from sigma 1 receptor in guinea pig brain membranes after 150 mins by liquid scintillation counting method; assay type: cell membranes, Membrane
Outline: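 Separated by filtration on PEI-presoaked GF/B filters, washed with ice-cold buffer, counted by liquid scintillation.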

[5] = biological target: Sigma intracellular receptor 2 (Homo sapiens, UniProt Q5BJF2); assay: Displacement of [3H]-DTG from sigma 2 receptor (unknown origin) after 120 mins by liquid scintillation counting method
[6] = Dark toxicity in human A2058 cells assessed as decrease in cell viability after 24 hrs by MTT assay; assay type: cell-based
Outline: (§1)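 Cells seeded at 10 × 10^3 per well, grown 24 h, then exposed in the dark for 24 h at 37 °C to compound (DMSO stock diluted in medium), top concentration 100 µM. MTT 0.5% added for 4 h, formazan dissolved in DMSO, read at 550 nm. Viability is expressed relative to untreated controls. EC50 comes from a variable-slope sigmoidal fit; quadruplicate wells, mean ± SEM.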

A2058 [7] = assay: Phototoxicity in human A2058 cells assessed as decrease in cell viability at 1 to 10 uM preincubated for 24 hrs followed by light irradiation for 15 mins by MTT assay; assay type: functional, cell-based
Outline: (§2)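 Cells preincubated 24 h with graded compound concentrations, medium then replaced with phenol red-free medium. Irradiated 15 min with a 150 W Xe lamp through a 390 nm cutoff filter; untreated cells also irradiated. Viability by MTT (0.5%, 4 h, DMSO, 550 nm) as percent of untreated controls; quadruplicate wells, mean ± SD.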

MCF7 [8] = assay: Phototoxicity in human MCF7 cells assessed as decrease in cell viability at 0.01 to 10 uM preincubated for 24 hrs followed by light irradiation for 15 mins by MTT assay; assay type: functional, cell-based; outline: as §2
[9] = Stability in human A2058 cells assessed as nitric oxide release under light irradiation at 10 uM preincubated for 24 hrs followed by light irradiation for 15 mins by DCF-DA dye-based fluorescence microscopic method; assay type: ADME, cell-based; details: a2058, 0.25 h
Outline: (§3)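 Cells plated on glass coverslips at 50,000, attached overnight, serum-starved 24 h, then treated with compound for 24 h. Loaded with 10 µM DCF-DA for 1 h, washed in PBS, irradiated in phenol red-free medium (Xe lamp, 390 nm cutoff, 15 min). Fixed in 4% PFA and imaged by fluorescence microscopy at 10x and 40x, dark versus light.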

[10] = Dark toxicity in human MCF7 cells assessed as decrease in cell viability after 24 hrs by MTT assay; assay type: cell-based; outline: as §1
[11] = Dark toxicity in human NCTC-2544 cells assessed as decrease in cell viability after 24 hrs by MTT assay; assay type: cell-based; outline: as §1
[12] = Stability in human MCF7 cells assessed as nitric oxide release under light irradiation at 10 uM preincubated for 24 hrs followed by light irradiation for 15 mins by DCF-DA dye-based fluorescence microscopic method; assay type: ADME, cell-based; details: mcf7, 0.25 h; outline: as §3
NCTC-2544 [13] = assay: Phototoxicity in human NCTC-2544 cells assessed as decrease in cell viability at 0.01 to 10 uM preincubated for 24 hrs followed by light irradiation for 15 mins by MTT assay; assay type: cell-based; details: nctc-2544, 0.25 h; outline: as §2
NCTC-2544 [14] = assay: Dark toxicity in human NCTC-2544 cells assessed as decrease in cell viability at 0.01 to 10 uM after 24 hrs by MTT assay; assay type: cell-based; details: nctc-2544, 24 h
Outline: (§4)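 Dark arm of the light experiments. Cells were seeded at 10 × 10^3 per well, precultured 24 h, then incubated 24 h at 37 °C with graded compound concentrations without irradiation. Viability was read by MTT (0.5%, 4 h, DMSO, 550 nm) as percent of untreated controls; quadruplicate wells, mean ± SD.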

MCF7 [15] = assay: Dark toxicity in human MCF7 cells assessed as decrease in cell viability at 0.01 to 10 uM after 24 hrs by MTT assay; assay type: cell-based; details: mcf7, 24 h; outline: as §4
MCF7 [16] = assay: Dark toxicity in human MCF7 cells assessed as decrease in cell viability at 10 to 50 uM after 24 hrs by MTT assay; assay type: cell-based; details: mcf7, 24 h; outline: as §4
[17] = Stability in human MCF7 cells assessed as nitric oxide release under light irradiation at 50 uM preincubated for 24 hrs followed by light irradiation for 15 mins by Griess assay; assay type: ADME, cell-based; details: mcf7, 0.25 h
Outline: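 After 50 µM compound treatment and irradiation (or dark control), cells were pelleted and lysed in hypotonic solution. Supernatant mixed 1:1 with Griess reagent, 30 min at 37 °C in the dark, absorbance read at 545 nm. Normalised to protein content; total nitrite quantified against a sodium nitrite standard.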

NCTC-2544 [18] = assay: Phototoxicity in human NCTC-2544 cells assessed as decrease in cell viability at 10 to 50 uM preincubated for 24 hrs followed by light irradiation for 15 mins by MTT assay; assay type: cell-based; details: nctc-2544, 0.25 h; outline: as §2
MCF7 [19] = assay: Phototoxicity in human MCF7 cells assessed as decrease in cell viability at 10 to 50 uM preincubated for 24 hrs followed by light irradiation for 15 mins by MTT assay; assay type: functional, cell-based; outline: as §2
[20] = Stability in human MCF7 cells assessed as nitric oxide release under light irradiation at 50 uM preincubated for 24 hrs followed by light irradiation for 15 mins by DCF-DA dye-based fluorescence microscopic method; assay type: ADME, cell-based; details: mcf7, 0.25 h; outline: as §3
A2058 [21] = assay: Phototoxicity in human A2058 cells assessed as decrease in cell viability at 10 to 50 uM preincubated for 24 hrs followed by light irradiation for 15 mins by MTT assay; assay type: functional, cell-based; outline: as §2
NCTC-2544 [22] = assay: Dark toxicity in human NCTC-2544 cells assessed as decrease in cell viability at 10 to 50 uM after 24 hrs by MTT assay; assay type: cell-based; details: nctc-2544, 24 h; outline: as §4
A2058 [23] = assay: Dark toxicity in human A2058 cells assessed as decrease in cell viability at 10 to 50 uM after 24 hrs by MTT assay; assay type: cell-based; details: a2058, 24 h; outline: as §4

Sequence of Sigma intracellular receptor 2 (Q5BJF2 whole entry): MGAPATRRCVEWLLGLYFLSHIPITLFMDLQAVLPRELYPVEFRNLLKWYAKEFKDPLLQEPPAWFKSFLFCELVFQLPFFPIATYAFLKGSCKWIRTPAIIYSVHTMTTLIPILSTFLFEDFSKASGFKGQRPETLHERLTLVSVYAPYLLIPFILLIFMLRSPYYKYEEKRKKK
Sequence of Sigma non-opioid intracellular receptor 1 (Q60492 whole entry): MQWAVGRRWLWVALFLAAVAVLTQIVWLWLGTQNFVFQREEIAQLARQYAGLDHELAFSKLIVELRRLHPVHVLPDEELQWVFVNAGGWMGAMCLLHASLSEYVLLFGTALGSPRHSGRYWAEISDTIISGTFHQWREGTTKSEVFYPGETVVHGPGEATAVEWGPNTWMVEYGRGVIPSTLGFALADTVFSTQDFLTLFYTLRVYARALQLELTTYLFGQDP

Compound: O=[N+]([O-])c1ccc(NCCN2CCC(Cc3ccccc3)CC2)cc1C(F)(F)F
- Ratio Ki [1]: 0.53
- Stability [2]: Unstable
- solubility [3]: Soluble
- Ki [4]: 0.0407 µM
- Ki [5]: 0.0761 µM

Compound: O=[N+]([O-])c1ccc(NCCCCCN2CCC(Cc3ccccc3)CC2)cc1C(F)(F)F
- EC50 at 24 h ([6]; read-out: EC50): 14.2 µM
- EC50 at 24 h ([6]; read-out: pEC50 (converted)): 14.1 µM
- Ratio Ki [1]: 1.68
- Activity (A2058 [7]): Active
- Activity (MCF7 [8]): Active
- Stability [2]: Unstable
- solubility [3]: Soluble
- Stability [9]: Unstable
- Ki [4]: 0.0404 µM
- EC50 at 24 h ([10]; read-out: EC50): 14.9 µM
- EC50 at 24 h ([10]; read-out: pEC50 (converted)): 14.8 µM
- EC50 at 24 h ([11]; read-out: EC50): 15 µM
- EC50 at 24 h ([11]; read-out: pEC50 (converted)): 15.1 µM
- Stability [12]: Unstable
- Activity (NCTC-2544 [13]): Non-Toxic
- Activity (NCTC-2544 [14]): Non-Toxic
- Ki [5]: 0.024 µM
- Activity (MCF7 [15]): Non-Toxic

Compound: COc1cc2c(cc1OC)CN(CCNc1ccc([N+](=O)[O-])c(C(F)(F)F)c1)CC2
- EC50 at 24 h ([6]; read-out: EC50): > 100 µM
- EC50 at 24 h ([6]; read-out: pEC50 (converted)): > 100 µM
- Ratio Ki [1]: 164
- Activity (MCF7 [16]): Non-Toxic
- Stability [2]: Unstable
- Stability [17]: Unstable
- Activity (NCTC-2544 [18]): Non-Toxic
- solubility [3]: Soluble
- Ki [4]: 3.92 µM
- EC50 at 24 h ([10]; read-out: EC50): > 100 µM
- EC50 at 24 h ([10]; read-out: pEC50 (converted)): > 100 µM
- Activity (MCF7 [19]): Active
- EC50 at 24 h ([11]; read-out: EC50): > 100 µM
- EC50 at 24 h ([11]; read-out: pEC50 (converted)): > 100 µM
- Stability [20]: Unstable
- Activity (A2058 [21]): inactive
- Activity (NCTC-2544 [22]): Non-Toxic
- Ki [5]: 0.0238 µM
- Activity (A2058 [23]): Non-Toxic

Compound: O=[N+]([O-])c1ccc(NCCCCN2CCC(Cc3ccccc3)CC2)cc1C(F)(F)F
- Ratio Ki [1]: 2.38
- Stability [2]: Unstable
- solubility [3]: Soluble
- Ki [4]: 0.02 µM
- Ki [5]: 0.0084 µM

Compound: COc1cc2c(cc1OC)CN(CCCCNc1ccc([N+](=O)[O-])c(C(F)(F)F)c1)CC2
- Ratio Ki [1]: 1.64
- Stability [2]: Unstable
- solubility [3]: Soluble
- Ki [4]: 0.0378 µM
- Ki [5]: 0.023 µM
